STAT1 inh-1: STAT1 signaling inhibition. NIH 3T3 STAT1-luciferase reporter, IFN-gamma, luminescence. inhibition, % at 5.5 µM. 200,000 tested, 0.35% active. AID 920;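 active = inhibition above a set limit, the mean inhibition across all tested compounds plus 3 SD, cut at about 34% in these data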;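 also: 0% = IFN-gamma with DMSO and 100% = IFN-gamma with 300 µM nifuroxazide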
STAT3 activator: increases IL-6 driven STAT3 reporter signal; U3A cells, IL-6 STAT3-luciferase reporter, luminescence; 100% = signal with IL-6 EC80 alone; activation (% of control), % at 5.6 µM; 190,000 tested, 0.91% active; AID 871;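 active = activation above the screen-wide mean of compound activation plus 3 SD, cut at about 130% in these data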;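 also: 0% = background luminescence of wells with medium and substrate only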
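Detection: reporter luminescence signal / Assay system: STAT1-lacking human U3A cells, STAT3 luciferase reporter / Incubation: compound pre-incubation 1 h before IL-6, then 6 h stimulation at 37 °C / Control set: IL-6-only high control / Read-out: % activation relative to IL-6 control / Probe or stimulus: Interleukin-6, 33 ng/mL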
STAT3 inh: reduces IL-6 driven STAT3 reporter signal | U3A cells, IL-6 STAT3-luciferase reporter, luminescence; host cell line lacks STAT1 | inhibition, % at 5.5 µM | 190,000 tested, 0.89% active | AID 862;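 active = inhibition above the mean inhibition across all screened compounds plus 3 SD, cut at about 44% in these data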;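 also: 0% = DMSO only wells and 100% = 100 µM nifuroxazide control wells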
APP 5'UTR act: activates APP 5'UTR luciferase reporter. SH-SY5Y APP 5'UTR luciferase reporter, luminescence; zero percent = DMSO vehicle wells. activation, % at 2 µM. 190,000 tested, 1% active. AID 1276;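 active = activation above a set limit, based on mean plus 3 SD of controls, cut at about 140% in these data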
NF-kB expr up: compounds increasing NF-kB expression in human neuronal cells. NF-kB reporter expression; hits give high values. fold change at 12.5 µM. 190,000 tested, 1.6% active; in the data active = fold change above about 3.3
STAT1 act: increases IFN-gamma driven STAT1 reporter signal | NIH 3T3 STAT1-luciferase reporter, luminescence; 100% = IFN-gamma alone, no compound | activation (% of control), % at 5.5 µM | 200,000 tested, 2.6% active | AID 932;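 active = activation above the screen-wide mean activation plus 3 SD, cut at about 130% in these data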;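 also: raw ratio to IFN-gamma control signal so 100% means no change and 0% no light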
STAT1 inh-2: STAT1 inhibition, confirmation assay; inhibition, % at 5.5 µM; 200 tested, 55% active; shares compounds with STAT1 inh-1; AID 1263; NIH 3T3 STAT1-luciferase reporter, IFN-gamma, luminescence;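 active = triplicate mean inhibition exceeding the hit cutoff computed for the primary STAT1 screen, cut at about 35% in these data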;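 also: 0% = DMSO with IFN-gamma and 100% = 300 µM nifuroxazide with IFN-gamma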
NFkB inh STAT1ct: counter-screen for STAT1 inhibitors: NF-kappaB inhibition. shares compounds with STAT1 inh-1. HEK293T NF-kB luciferase reporter, TNF-alpha induced, luminescence. AID 1303. inhibition, % at 5.7 µM. 200 tested, 30% active;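 active = inhibition above the mean of solvent-only control wells plus 3 SD of those wells, cut at about 15% in these data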;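 also: 0% = DMSO with TNF-alpha and 100% = MG-132 control with TNF-alpha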
STAT3 inh STAT1c: inhibits STAT3, counter-screen to STAT1 inhibitors. 200 tested, 20% active. inhibition, % at 5.7 µM. U3A cells, IL-6 STAT3 luciferase reporter, luminescence; cells lacking STAT1. shares compounds with STAT1 inh-1. AID 1310;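 active = inhibition above the mean of solvent-only control wells plus 3 SD, set per campaign, cut at about 25% in these data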;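 also: 0% = IL-6 plus DMSO and 100% = IL-6 plus nifuroxazide control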
An asterisk follows results filed as active; x = not tested or not shown. The list is not random: actives were taken first. Their share in the collection is about 5.1%.

SMILES | STAT1 inh-1 | STAT3 activator | STAT3 inh | APP 5'UTR act | NF-kB expr up | STAT1 act | STAT1 inh-2 | NFkB inh STAT1ct | STAT3 inh STAT1c
O=C(NCc1cccnc1)C(=O)N/N=C/c1ccc([N+](=O)[O-])cc1 | -1 | 98 | 7 | 5 | 1.2 | 101 | x | x | x
CC1CCC(C(C)C)C(OC(=O)Cn2c(-c3ccc(F)cc3)[n+](C)c3ccccc32)C1 (stereo unspecified) | 5 | 87 | 18 | 3 | 0.96 | 95 | x | x | x
Cc1ccccc1-c1noc(N)c1C#N | 35* | 100 | 3 | -4 | 1.6 | 68 | 42* | -4 | 2
CC1(C)Cc2c(ccc3ccccc23)C2=C(C(=O)N3CCCC3)C(=O)C(=O)N21 | 41* | 96 | 6 | 8 | 0.83 | 61 | 41* | 5 | 0
CC(C)CNC(=O)COC(=O)c1c2c(nc3ccccc13)/C(=C/c1cccs1)CC2 | 38* | 92 | 5 | 5 | 0.98 | 65 | 21 | -14 | 10
Cc1cccc(NS(=O)(=O)c2ccc3c(c2)Cc2cc(S(=O)(=O)Nc4cccc(C)c4C)ccc2-3)c1C | 9 | 105 | -8 | -10 | 0.88 | 92 | x | x | x
CCOc1cc(-c2noc(N)c2C#N)cc(OCC)c1OCC | 40* | 91 | 14 | 19 | 1.3 | 64 | 42* | 0 | 10
CCOc1ccc2nc(NS(=O)(=O)Cc3ccccc3)sc2c1 | -7 | 99 | 5 | -16 | 2.4 | 107 | x | x | x
O=C(Cc1cccc2ccccc12)Nc1ccc(N2CCOCC2)cc1 | 4 | 94 | 9 | 5 | 1.4 | 96 | x | x | x
CC1C(=O)NN=C1C(=O)N/N=C\C(Br)=C\c1ccccc1 (stereo unspecified) | 81* | 92 | 17 | 127 | 3.1 | 24 | 40* | 3 | -23
Cn1cc(C(=O)N2CCc3ccccc32)cn1 | -1 | 119 | -20 | 38 | 1.4 | 101 | x | x | x
NS(=O)(=O)c1ccc(CCNC(=O)c2ccc(C#CC3(O)CCCCC3)cc2)cc1 | 52* | 87 | 17 | 1 | 0.32 | 52 | -16 | 8 | -30
CCn1c(O)c(/C=N/NC(=O)c2ccncc2)c(=O)n(CC)c1=S | 61* | 95 | 8 | 16 | 1.1 | 45 | 60* | 1 | -46
O=C(CSc1nc2c(c(=O)n1-c1ccccc1)SCC2)N1CCN(c2ccccc2)CC1 | 45* | 89 | 14 | 7 | 0.72 | 59 | 53* | 16* | 16
Cc1cc(C(=O)CSc2nncs2)c(C)n1Cc1ccco1 | 35* | 67 | 43 | 181* | 4.7* | 67 | -15 | 20* | 26*
CCOC(=O)C1CCN(C(=O)CCc2c(C)nc3cc(-c4ccccc4)nn3c2C)CC1 | -6 | 86 | 24 | -23 | 0.78 | 106 | x | x | x
COc1ccc(C2(CNC(=O)c3cccs3)CCOCC2)cc1 | 4 | 100 | 6 | 29 | x | 97 | x | x | x
CON1C(=O)C(=O)N(OC)C(C)(C)C1(C)C | 5 | 98 | -2 | 12 | 0.97 | 96 | x | x | x
Cc1ccc(NC(=O)c2cc(C)n(-c3cccc(C)c3)c2C)cc1 | 65* | 89 | 16 | 63 | 1.7 | 43 | 5 | 0 | -14
C=C1CC(C(=O)N/N=C/c2ccccc2)C1 | -9 | 98 | 3 | 20 | 1.1 | 108 | x | x | x
O=C(Nc1nc(-c2ccc(F)cc2)cs1)c1cnccn1 | 5 | 88 | 14 | -1 | 1.6 | 95 | x | x | x
CCOC(=O)c1ccc(CC(=O)c2ccc(O)cc2O)o1 | 51* | 82 | 25 | 21 | 0.77 | 53 | 46* | 32* | -35
CCOC(=O)N1CCN(C(=O)c2ccc(Cn3c(=S)[nH]c4cc(OCC)c(OCC)cc4c3=O)cc2)CC1 | 45* | 89 | 22 | 4 | 0.55 | 58 | 61* | 30* | 19

From PubChem
